The source made the active and inactive calls. No cut-off for these calls is given here.
Tests used:
A549 [1] = experiment: Upregulation of GDF15 gene expression in human A549 cells at 26 nM after 12 hrs by microarray analysis relative to control; format: functional
Method in brief: (§1)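 4 ×10^5 A549 cells seeded per 60 mm dish and treated 12 h with conjugate (21, 26, 34 or 100 nM) in medium; control medium contained 0.1% DMSO, with conjugates added as 0.1% DMSO solutions. Whole human genome (~25 000 genes) expression profiled by microarray against the DMSO control. A549 culture: RPMI-1640 with 10% heat-inactivated FBS, penicillin/streptomycin, 37 °C, 5% CO2.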

A549 [2] = experiment: Upregulation of CDKN1A gene expression in human A549 cells at 26 nM after 12 hrs by microarray analysis relative to control; format: functional; method in brief: as §1
A549 [3] = experiment: Downregulation of MYCBP2 gene expression in human A549 cells at 26 nM after 12 hrs by microarray analysis relative to control; format: functional
Method in brief: (§2)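 A549 cells, 4 × 10^5 per 60 mm dish, were exposed to conjugate for 12 h in medium with 0.1% DMSO; vehicle control was 0.1% DMSO. Whole human genome (~25 000 genes) expression was profiled by microarray and expression compared with the control.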

A549 [4] = experiment: Downregulation of XP_375606.2 gene expression in human A549 cells at 26 nM after 12 hrs by microarray analysis relative to control; format: functional
Method in brief: (§3)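 A549 cells (RPMI-1640, 10% heat-inactivated FBS, penicillin/streptomycin, 37 °C, 5% CO2) seeded at 4 × 10^5 per 60 mm dish. Exposed 12 h to conjugate at 21, 26, 34 or 100 nM in medium with 0.1% DMSO, against 0.1% DMSO control. Whole-genome (~25 000 genes) expression profiled by microarray.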

A549 [5] = experiment: Downregulation of HS2ST1 gene expression in human A549 cells at 26 nM after 12 hrs by microarray analysis relative to control; format: functional; method in brief: as §2
DU-145 = experiment: Antitumor activity against human DU145 cells xenografted in BALB/c-nu/nu mouse assessed as effect on tumor growth at 1.6 mg/kg, iv administered as liposomal conjugate for 14 days; format: functional, organism-based; set-up: dose 1.6 mg/kg
Method in brief: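 Male BALB/c-nu/nu mice (5 weeks, 15−22 g) with subcutaneous right-subaxillary A549 or DU145 xenografts (3 × 10^6 cells/mouse), grouped by tumor size. Liposomes were made from a lipid film hydrated in water and bath-sonicated 2 h, giving 330 μg/mL conjugate in 17 mM lipid. A single 125 μL intravenous dose (41 μg/mouse) was given on day 0. Tumor size and weight were read every other day for 14 days. n = 5 or 6.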

A549 [6] = experiment: Downregulation of ADH1A gene expression in human A549 cells at 26 nM after 12 hrs by microarray analysis relative to control; format: functional; method in brief: as §2
A549 [7] = experiment: Downregulation of Q5WOV6 gene expression in human A549 cells at 26 nM after 12 hrs by microarray analysis relative to control; format: functional; method in brief: as §3
A549 [8] = experiment: Downregulation of EPM2A gene expression in human A549 cells at 26 nM after 12 hrs by microarray analysis relative to control; format: functional; method in brief: as §2
A549 [9] = experiment: Downregulation of TNIK gene expression in human A549 cells at 26 nM after 12 hrs by microarray analysis relative to control; format: functional; method in brief: as §3
A549 [10] = experiment: Downregulation of NP_940865.1 gene expression in human A549 cells at 26 nM after 12 hrs by microarray analysis relative to control; format: functional; method in brief: as §3
A549 [11] = experiment: Downregulation of Q8N570 gene expression in human A549 cells at 26 nM after 12 hrs by microarray analysis relative to control; format: functional; method in brief: as §3
A549 [12] = experiment: Downregulation of SLC4A4 gene expression in human A549 cells at 26 nM after 12 hrs by microarray analysis relative to control; format: functional; method in brief: as §3
A549 [13] = experiment: Downregulation of CTTNBP2 gene expression in human A549 cells at 26 nM after 12 hrs by microarray analysis relative to control; format: functional; method in brief: as §2
A549 [14] = experiment: Downregulation of Q9Y6Z5 gene expression in human A549 cells at 26 nM after 12 hrs by microarray analysis relative to control; format: functional; method in brief: as §3
A549 [15] = experiment: Downregulation of SEMA3E gene expression in human A549 cells at 26 nM after 12 hrs by microarray analysis relative to control; format: functional; method in brief: as §3
A549 [16] = experiment: Upregulation of PPM1D gene expression in human A549 cells at 26 nM after 12 hrs by microarray analysis relative to control; format: functional; method in brief: as §1
A549 [17] = experiment: Upregulation of GADD45A gene expression in human A549 cells at 26 nM after 12 hrs by microarray analysis relative to control; format: functional; method in brief: as §1
A549 [18] = experiment: Downregulation of DPYD gene expression in human A549 cells at 26 nM after 12 hrs by microarray analysis relative to control; format: functional; method in brief: as §2
A549 [19] = experiment: Downregulation of NBEA gene expression in human A549 cells at 34 nM after 12 hrs by microarray analysis relative to control; format: functional; method in brief: as §2
A549 [20] = experiment: Downregulation of Q9P223 gene expression in human A549 cells at 34 nM after 12 hrs by microarray analysis relative to control; format: functional; method in brief: as §3
A549 [21] = experiment: Downregulation of SIPA1L1 gene expression in human A549 cells at 34 nM after 12 hrs by microarray analysis relative to control; format: functional; method in brief: as §3
A549 [22] = experiment: Downregulation of SMYD3 gene expression in human A549 cells at 34 nM after 12 hrs by microarray analysis relative to control; format: functional; method in brief: as §3
A549 [23] = experiment: Downregulation of LAMA2 gene expression in human A549 cells at 34 nM after 12 hrs by microarray analysis relative to control; format: functional; method in brief: as §2
A549 [24] = experiment: Upregulation of GLS2 gene expression in human A549 cells at 34 nM after 12 hrs by microarray analysis relative to control; format: functional; method in brief: as §1
A549 [25] = experiment: Downregulation of Q8N570 gene expression in human A549 cells at 34 nM after 12 hrs by microarray analysis relative to control; format: functional; method in brief: as §3
A549 [26] = experiment: Downregulation of GPX6 gene expression in human A549 cells at 34 nM after 12 hrs by microarray analysis relative to control; format: functional; method in brief: as §2
A549 [27] = experiment: Upregulation of U124 gene expression in human A549 cells at 34 nM after 12 hrs by microarray analysis relative to control; format: functional; method in brief: as §1
A549 [28] = experiment: Downregulation of ZNF407 gene expression in human A549 cells at 34 nM after 12 hrs by microarray analysis relative to control; format: functional; method in brief: as §3
A549 [29] = experiment: Upregulation of BBC3 gene expression in human A549 cells at 34 nM after 12 hrs by microarray analysis relative to control; format: functional; method in brief: as §3
A549 [30] = experiment: Upregulation of KRTHA4 gene expression in human A549 cells at 34 nM after 12 hrs by microarray analysis relative to control; format: functional; method in brief: as §1
A549 [31] = experiment: Downregulation of NP_001027.2 gene expression in human A549 cells at 34 nM after 12 hrs by microarray analysis relative to control; format: functional; method in brief: as §2
A549 [32] = experiment: Upregulation of HES2 gene expression in human A549 cells at 34 nM after 12 hrs by microarray analysis relative to control; format: functional; method in brief: as §1
A549 [33] = experiment: Downregulation of NP_115632.1 gene expression in human A549 cells at 34 nM after 12 hrs by microarray analysis relative to control; format: functional; method in brief: as §2
A549 [34] = experiment: Upregulation of MDM2 gene expression in human A549 cells at 34 nM after 12 hrs by microarray analysis relative to control; format: functional; method in brief: as §1

CC(=O)Nc1cn(C)c(C(=O)Nc2cc(C(=O)Nc3cc(C(=O)NCCC(=O)Nc4cc(C(=O)NCCCC(=O)Nc5cc(C(=O)NCCC(=O)Nc6cn(C)c(C(=O)Nc7ccc8[nH]c(C(=O)N9CC(CCl)c%10c9cc(O)c9ccccc%109)cc8c7)n6)n(C)c5)n(C)c4)n(C)c3)n(C)c2)n1 (racemic)
fold change (FC) (A549 [1]): 5.5 | fold change (FC) (A549 [2]): 8.2 | fold change (FC) (A549 [3]): 0.338 | fold change (FC) (A549 [4]): 0.35 | fold change (FC) (A549 [5]): 0.329 | Activity (DU-145): Active | fold change (FC) (A549 [6]): 0.317 | fold change (FC) (A549 [7]): 0.324 | fold change (FC) (A549 [8]): 0.353 | fold change (FC) (A549 [9]): 0.312 | fold change (FC) (A549 [10]): 0.322 | fold change (FC) (A549 [11]): 0.283 | fold change (FC) (A549 [12]): 0.273 | fold change (FC) (A549 [13]): 0.36 | fold change (FC) (A549 [14]): 0.356 | fold change (FC) (A549 [15]): 0.353 | fold change (FC) (A549 [16]): 5.7 | fold change (FC) (A549 [17]): 7 | fold change (FC) (A549 [18]): 0.115

CC(=O)Nc1cn(C)c(C(=O)Nc2cn(C)c(C(=O)Nc3cc(C(=O)NCCC(=O)Nc4cc(C(=O)NCCCC(=O)Nc5cn(C)c(C(=O)NCCC(=O)Nc6cn(C)c(C(=O)Nc7ccc8[nH]c(C(=O)N9CC(CCl)c%10c9cc(O)c9ccccc%109)cc8c7)n6)n5)n(C)c4)n(C)c3)n2)n1 (racemic)
fold change (FC) (A549 [19]): 0.152 | fold change (FC) (A549 [20]): 0.258 | fold change (FC) (A549 [21]): 0.309 | fold change (FC) (A549 [22]): 0.291 | fold change (FC) (A549 [23]): 0.3 | fold change (FC) (A549 [24]): 6.7 | fold change (FC) (A549 [25]): 0.186 | fold change (FC) (A549 [26]): 0.322 | fold change (FC) (A549 [27]): 5.6 | fold change (FC) (A549 [28]): 0.241 | fold change (FC) (A549 [29]): 8.5 | fold change (FC) (A549 [30]): 6.1 | fold change (FC) (A549 [31]): 0.313 | fold change (FC) (A549 [32]): 8.2 | fold change (FC) (A549 [33]): 0.273 | fold change (FC) (A549 [34]): 8.9

Reference: ChEMBL document CHEMBL2169747, “Synthesis and biological properties of highly sequence-specific-alkylating N-methylpyrrole-N-methylimidazole polyamide conjugates” (J Med Chem, 2012)
